Experimental data from ChEMBL document CHEMBL4325870, “Synthesis and biological evaluation of 3-aryl-quinolin derivatives as anti-breast cancer agents targeting ERα and VEGFR-2” (Eur J Med Chem, 2019).
Calls of active or inactive are those of the source. No cut-off for these calls is given here.

Molecular target: Vascular endothelial growth factor receptor 2 (Homo sapiens, UniProt P35968)
Conditions: not given

Vascular endothelial growth factor receptor 2, sequence (P35968 whole entry): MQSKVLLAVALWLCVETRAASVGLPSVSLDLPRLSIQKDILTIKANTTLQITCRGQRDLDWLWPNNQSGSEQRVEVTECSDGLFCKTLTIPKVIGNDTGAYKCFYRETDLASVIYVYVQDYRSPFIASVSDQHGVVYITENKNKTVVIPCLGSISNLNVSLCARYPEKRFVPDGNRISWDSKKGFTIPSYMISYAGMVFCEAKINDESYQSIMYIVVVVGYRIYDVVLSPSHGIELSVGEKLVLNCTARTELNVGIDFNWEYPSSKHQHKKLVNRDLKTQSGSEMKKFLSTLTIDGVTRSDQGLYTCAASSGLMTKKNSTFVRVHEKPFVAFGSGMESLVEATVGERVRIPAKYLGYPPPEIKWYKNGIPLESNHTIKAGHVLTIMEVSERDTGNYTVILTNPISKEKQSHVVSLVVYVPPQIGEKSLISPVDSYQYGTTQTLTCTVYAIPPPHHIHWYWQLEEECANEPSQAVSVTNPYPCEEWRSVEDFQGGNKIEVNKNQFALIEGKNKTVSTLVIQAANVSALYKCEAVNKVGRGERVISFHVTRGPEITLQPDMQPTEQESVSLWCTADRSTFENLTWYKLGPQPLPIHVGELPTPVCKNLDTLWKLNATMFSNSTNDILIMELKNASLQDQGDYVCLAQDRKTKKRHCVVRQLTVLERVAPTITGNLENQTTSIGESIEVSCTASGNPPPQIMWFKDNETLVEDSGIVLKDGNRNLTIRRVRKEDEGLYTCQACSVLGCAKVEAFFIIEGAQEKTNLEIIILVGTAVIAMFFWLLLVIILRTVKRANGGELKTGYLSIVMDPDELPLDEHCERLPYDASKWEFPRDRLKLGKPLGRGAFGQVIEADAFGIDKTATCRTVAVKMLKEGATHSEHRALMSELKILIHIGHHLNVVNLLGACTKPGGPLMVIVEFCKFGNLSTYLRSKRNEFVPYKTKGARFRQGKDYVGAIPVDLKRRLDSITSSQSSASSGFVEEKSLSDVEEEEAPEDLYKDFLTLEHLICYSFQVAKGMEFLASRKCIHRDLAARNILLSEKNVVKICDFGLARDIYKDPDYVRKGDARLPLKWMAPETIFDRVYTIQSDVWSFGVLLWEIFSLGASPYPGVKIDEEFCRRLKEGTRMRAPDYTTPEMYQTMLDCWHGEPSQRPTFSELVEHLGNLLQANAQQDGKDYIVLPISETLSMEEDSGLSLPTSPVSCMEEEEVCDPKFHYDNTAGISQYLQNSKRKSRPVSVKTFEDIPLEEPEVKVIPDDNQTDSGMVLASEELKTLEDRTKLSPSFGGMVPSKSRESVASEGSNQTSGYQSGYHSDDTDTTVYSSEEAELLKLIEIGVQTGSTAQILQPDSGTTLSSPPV

Compound | IC50 [µM]
COc1ccc(-c2cc3ccc(OC)cc3nc2Nc2ccc(NC(=O)CN3CCN(C)CC3)cc2)cc1 | 0.104
COc1ccc(-c2cc3ccc(OC)cc3nc2Nc2ccc(NC(=O)CN3CCCCC3)cc2)cc1 | 0.079

The next lines start with the values.

IC50 [µM] | Compound
0.081 | CCN(CC)CC(=O)Nc1ccc(Nc2nc3ccc(OC)cc3cc2-c2ccc(OC)cc2)cc1
0.125 | COc1ccc(-c2cc3ccc(OC)cc3nc2Nc2ccc(NC(=O)CN3CCCC3)cc2)cc1
0.101 | CCN(CC)CC(=O)Nc1ccc(Nc2nc3cc(OC)ccc3cc2-c2ccc(OC)cc2)cc1

System: HUVEC
Experiment: Antiproliferative activity against HUVEC after 48 hrs by MTT assay
Format: functional, cell-based
Conditions: Homo sapiens
How it was run: (§1)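 Cells kept in RPMI1640 with 10% FBS and penicillin/streptomycin at 37 °C, 5% CO2. Seeded at 1 x 10^5/mL, grown 24 h, then exposed to compound-containing medium for 48 h; controls received 1% DMSO medium. MTT (5 mg/mL) added for 4 h in the dark, formazan dissolved in DMSO, absorbance read. Value is concentration giving 50% growth inhibition.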

Compound | IC50 [µM]
CCN(CC)CC(=O)Nc1ccc(Nc2nc3ccc(OC)cc3cc2-c2ccc(OC)cc2)cc1 | 45.6
COc1ccc(-c2cc3ccc(OC)cc3nc2Nc2ccc(NC(=O)CN3CCCC3)cc2)cc1 | 8.6
CCN(CC)CCNC(=O)c1c(C)[nH]c(/C=C2\C(=O)Nc3ccc(F)cc32)c1C [SUNITINIB] | 3.2
CCN(CC)CC(=O)Nc1ccc(Nc2nc3cc(OC)ccc3cc2-c2ccc(OC)cc2)cc1 | 14
COc1ccc(-c2cc3ccc(OC)cc3nc2Nc2ccc(NC(=O)CN3CCN(C)CC3)cc2)cc1 | 7.4
COc1ccc(-c2cc3ccc(OC)cc3nc2Nc2ccc(NC(=O)CN3CCCCC3)cc2)cc1 | 23.5

System: Ishikawa
Experiment: Antiproliferative activity against human Ishikawa cells after 48 hrs by MTT assay
Format: functional
Conditions: not given
How it was run: as §1

Compound | Activity [µM]
CCN(CC)CC(=O)Nc1ccc(Nc2nc3ccc(OC)cc3cc2-c2ccc(OC)cc2)cc1 | >50
O=C(c1ccc(OCCN2CCCCC2)cc1)c1c(-c2ccc(O)cc2)sc2cc(O)ccc12 [RALOXIFENE] | >50
COc1ccc(-c2cc3ccc(OC)cc3nc2Nc2ccc(NC(=O)CN3CCCC3)cc2)cc1 | 8.2
CCN(CC)CCNC(=O)c1c(C)[nH]c(/C=C2\C(=O)Nc3ccc(F)cc32)c1C [SUNITINIB] | 14.3
CCN(CC)CC(=O)Nc1ccc(Nc2nc3cc(OC)ccc3cc2-c2ccc(OC)cc2)cc1 | 21.4
CC/C(=C(\c1ccccc1)c1ccc(OCCN(C)C)cc1)c1ccccc1 [TAMOXIFEN] | >50
COc1ccc(-c2cc3ccc(OC)cc3nc2Nc2ccc(NC(=O)CN3CCN(C)CC3)cc2)cc1 | 3.8
COc1ccc(-c2cc3ccc(OC)cc3nc2Nc2ccc(NC(=O)CN3CCCCC3)cc2)cc1 | >50

System: MCF7
Experiment: Antimigratory activity in human MCF7 cells assessed as inhibition of wound healing at 1.25 uM after 8 to 48 hrs by phase contrast microscopic analysis
Format: functional, cell-based
Conditions: not given
How it was run: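 Wound-healing assay: MCF-7 monolayers grown to full confluence in 24-well plates, scratched with a tip, washed twice with PBS, then given serum-free 1640 medium with or without compound at 1.25 μM. Wound closure photographed by phase-contrast microscopy (100×) at 8, 16, 24/48 h; migration rate quantified from images.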

Compound | inhibition
CCN(CC)CCNC(=O)c1c(C)[nH]c(/C=C2\C(=O)Nc3ccc(F)cc32)c1C [SUNITINIB] | Active

Molecular target: T1, Estrogen receptor (Homo sapiens, UniProt P03372)
T1 sequence (P03372 whole entry): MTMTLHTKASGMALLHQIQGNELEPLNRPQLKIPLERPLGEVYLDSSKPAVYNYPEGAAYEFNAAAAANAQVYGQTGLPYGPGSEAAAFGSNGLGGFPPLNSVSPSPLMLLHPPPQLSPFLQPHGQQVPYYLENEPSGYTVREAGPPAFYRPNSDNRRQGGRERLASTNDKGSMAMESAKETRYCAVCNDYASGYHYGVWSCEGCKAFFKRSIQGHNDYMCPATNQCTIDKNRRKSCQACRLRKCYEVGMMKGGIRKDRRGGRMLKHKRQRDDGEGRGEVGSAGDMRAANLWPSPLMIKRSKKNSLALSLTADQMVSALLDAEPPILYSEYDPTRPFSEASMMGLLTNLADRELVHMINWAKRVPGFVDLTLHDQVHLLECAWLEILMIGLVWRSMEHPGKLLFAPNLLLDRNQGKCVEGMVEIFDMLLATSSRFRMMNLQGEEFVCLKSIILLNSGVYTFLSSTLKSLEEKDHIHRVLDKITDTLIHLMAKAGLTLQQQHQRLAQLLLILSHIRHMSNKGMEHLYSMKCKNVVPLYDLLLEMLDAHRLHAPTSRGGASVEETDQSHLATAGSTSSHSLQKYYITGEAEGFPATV
Experiment: Displacement of fluorescent estrogen ligand from recombinant human full length untagged ERalpha expressed in Spodoptera frugiperda insect cells measured after 2 hrs by fluorescence polarization assay
Conditions: not given

IC50 [µM] | Compound
2.33 | COc1ccc(-c2cc3ccc(OC)cc3nc2Nc2ccc(NC(=O)CN3CCN(C)CC3)cc2)cc1

System: MCF7
Experiment: Effect on progesterone receptor mRNA expression in non-stimulated human MCF7 cells at 1 uM by SYBR green dye based RT-PCR analysis
Format: ADME, cell-based
Conditions: mcf7, 1 µM
How it was run: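 Real-time PCR on MCF-7 cells given compound at 1 μM alone, without estradiol. Amplification: 95 °C 2 min, then 40 cycles of 95 °C 10 s, 60 °C 30 s, 95 °C 10 s. PgR mRNA normalised to GAPDH by the ΔΔCT method; mean ± SD, n=3.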

Compound | Activity
CC/C(=C(\c1ccccc1)c1ccc(OCCN(C)C)cc1)c1ccccc1 [TAMOXIFEN] | Non-Toxic

System: MCF7
Experiment: Antiproliferative activity against human MCF7 cells after 48 hrs by MTT assay
Format: functional, cell-based
Conditions: MCF7, 48 h
How it was run: as §1

Compound | IC50 [µM]
O=C(c1ccc(OCCN2CCCCC2)cc1)c1c(-c2ccc(O)cc2)sc2cc(O)ccc12 [RALOXIFENE] | 12.5
CC/C(=C(\c1ccccc1)c1ccc(OCCN(C)C)cc1)c1ccccc1 [TAMOXIFEN] | 16.7
COc1ccc(-c2cc3ccc(OC)cc3nc2Nc2ccc(NC(=O)CN3CCN(C)CC3)cc2)cc1 | 2.8
COc1ccc(-c2cc3ccc(OC)cc3nc2Nc2ccc(NC(=O)CN3CCCCC3)cc2)cc1 | 47.9

Continued, values first:

IC50 [µM] | Compound
> 50 | CCN(CC)CC(=O)Nc1ccc(Nc2nc3ccc(OC)cc3cc2-c2ccc(OC)cc2)cc1
6.6 | COc1ccc(-c2cc3ccc(OC)cc3nc2Nc2ccc(NC(=O)CN3CCCC3)cc2)cc1
17.3 | CCN(CC)CC(=O)Nc1ccc(Nc2nc3cc(OC)ccc3cc2-c2ccc(OC)cc2)cc1

System: Ishikawa
Experiment: Stimulation of cell proliferation in human Ishikawa cells at 1 to 10 uM after 48 hrs by MTT assay
Format: ADME, cell-based
Conditions: not given
How it was run: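 Ishikawa endometrial cells in RPMI1640 with 10% FBS, seeded at 1 x 10^5/mL, exposed 48 h to compound at 1 μM or 10 μM, then read by MTT assay (5 mg/mL MTT, 4 h, dark, DMSO solubilisation, absorbance).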

Compound | Activity
O=C(c1ccc(OCCN2CCCCC2)cc1)c1c(-c2ccc(O)cc2)sc2cc(O)ccc12 [RALOXIFENE] | Toxic
CC/C(=C(\c1ccccc1)c1ccc(OCCN(C)C)cc1)c1ccccc1 [TAMOXIFEN] | Toxic
COc1ccc(-c2cc3ccc(OC)cc3nc2Nc2ccc(NC(=O)CN3CCN(C)CC3)cc2)cc1 | Non-Toxic
